Results taken from ChEMBL document CHEMBL1671617, “Correlation of antimicrobial resistance with beta-lactamases, the OmpA-like porin, and efflux pumps in clinical isolates of Acinetobacter baumannii endemic to New York City” (2008).
≈ marks a conversion by molar mass, not a printed value.

Columns and labels:
Type in all cases: functional
[1] = tested on: Acinetobacter baumannii; assay: Antimicrobial activity against ISAba1 linked with the blaOXA-51-type beta-lactamase harboring Acinetobacter baumannii beta clonal group isolate 9 expressing ampC, ompA, adeB, adeM by agar dilution method
Outline: (§1)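 MICs were determined by agar dilution on Mueller-Hinton agar against multidrug-resistant clinical A. baumannii isolates from endemic regional ribotypes, with species confirmed by ribotyping. Selected agents were also tested with and without the efflux inhibitor NMP, fixed at 100 μg/ml in the agar. Meropenem was tested with and without clavulanic acid at 4 μg/ml. A fourfold or greater MIC drop with the additive was scored as significant.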

[2] = tested on: Acinetobacter baumannii; assay: Antimicrobial activity against Acinetobacter baumannii nu clonal group isolate 32 expressing ampC, ompA, adeB, adeM, aadB, aadA2 by agar dilution method
Outline: (§2)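 Clinical multidrug-resistant A. baumannii isolates from endemic NYC ribotypes, with species identity confirmed by ribotyping. MICs were determined by agar dilution on Mueller-Hinton agar; tobramycin was tested by this method. Agar dilution was also run for selected agents with and without the efflux inhibitor NMP, added to the agar at a fixed 100 μg/ml.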

[3] = tested on: Acinetobacter baumannii; assay: Antimicrobial activity against ISAba1 linked with the blaOXA-51-type beta-lactamase harboring Acinetobacter baumannii alpha clonal group isolate 1 expressing ampC, ompA, adeB, adeM by agar dilution method; outline: as §1
[4] = tested on: Acinetobacter baumannii; assay: Antimicrobial activity against Acinetobacter baumannii nu clonal group isolate 33 expressing ampC, ompA, adeB, adeM by agar dilution method; outline: as §1
[5] = tested on: Acinetobacter baumannii; assay: Antimicrobial activity against ISAba1 linked with the blaOXA-51-type beta-lactamase harboring Acinetobacter baumannii lambda clonal group isolate 29 expressing ampC, ompA, adeM, aadB, aadA1 by agar dilution method; outline: as §1
[6] = tested on: Acinetobacter baumannii; assay: Antimicrobial activity against ISAba1 linked with the blaOXA-51-type beta-lactamase harboring Acinetobacter baumannii lambda clonal group isolate 30 expressing ampC, ompA, adeB, adeM, aadB, aadA1 by agar dilution method; outline: as §1
[7] = tested on: Acinetobacter baumannii; assay: Antimicrobial activity against ISAba1 linked with the blaOXA-51-type beta-lactamase harboring Acinetobacter baumannii zeta clonal group isolate 25 expressing ampC, ompA, adeB, adeM, aadA1, aacA4, aacC2, blaSHV-5 by agar dilution method; outline: as §1
[8] = tested on: Acinetobacter baumannii; assay: Antimicrobial activity against ISAba1 linked with the blaOXA-51-type beta-lactamase harboring Acinetobacter baumannii beta clonal group isolate 10 expressing ompA, adeB, adeM, aacA4, blaSHV-5 by agar dilution method; outline: as §1
[9] = tested on: Acinetobacter baumannii; assay: Antimicrobial activity against ISAba1 linked with the blaOXA-51-type beta-lactamase harboring Acinetobacter baumannii beta clonal group isolate 13 expressing ompA, adeB, adeM, aacA4, blaSHV-5 by agar dilution method; outline: as §1
[10] = tested on: Acinetobacter baumannii; assay: Antimicrobial activity against ISAba1 linked with the blaOXA-51-type beta-lactamase harboring Acinetobacter baumannii alpha clonal group isolate 7 expressing ampC, ompA, adeB, adeM, blaSHV-5 by agar dilution method; outline: as §1
[11] = tested on: Acinetobacter baumannii; assay: Antimicrobial activity against ISAba1 linked with the blaOXA-51-type beta-lactamase harboring Acinetobacter baumannii lambda clonal group isolate 28 expressing ampC, ompA, adeM, aadB, aadA1 by agar dilution method; outline: as §1
[12] = tested on: Acinetobacter baumannii; assay: Antimicrobial activity against ISAba1 linked with the blaOXA-51-type beta-lactamase harboring Acinetobacter baumannii beta clonal group isolate 16 expressing ompA, adeB, adeM, aacA4, blaSHV-5 by agar dilution method; outline: as §1
[13] = tested on: Acinetobacter baumannii; assay: Antimicrobial activity against ISAba1 linked with the blaOXA-51-type beta-lactamase harboring Acinetobacter baumannii alpha clonal group isolate 6 expressing ampC, ompA, adeB, adeM, aacC1, aadA1 by agar dilution method; outline: as §1
[14] = tested on: Acinetobacter baumannii; assay: Antimicrobial activity against ISAba1 linked with the blaOXA-51-type beta-lactamase harboring Acinetobacter baumannii zeta clonal group isolate 19 expressing ampC, ompA, adeB, adeM, aacC2 by agar dilution method; outline: as §1
[15] = tested on: Acinetobacter baumannii; assay: Antimicrobial activity against ISAba1 linked with the blaOXA-51-type beta-lactamase harboring Acinetobacter baumannii zeta clonal group isolate 26 expressing ampC, ompA, adeB, adeM, aadA1, aacA4, aacC2, blaSHV-5 by agar dilution method; outline: as §1
[16] = tested on: Acinetobacter baumannii; assay: Antimicrobial activity against ISAba1 linked with the blaOXA-51-type beta-lactamase harboring Acinetobacter baumannii zeta clonal group isolate 23 expressing ampC, ompA, adeB, adeM, aadA1, aacA4, aacC2, aphA6 by agar dilution method; outline: as §1
[17] = tested on: Acinetobacter baumannii; assay: Antimicrobial activity against Acinetobacter baumannii lambda clonal group isolate 27 expressing ampC, ompA, adeB, adeM, aadB, aadA1 by agar dilution method; outline: as §1
[18] = tested on: Acinetobacter baumannii; assay: Antimicrobial activity against Acinetobacter baumannii alpha clonal group isolate 4 expressing ampC, ompA, adeB, adeM, aacC1, aadA1 by agar dilution method; outline: as §1
[19] = tested on: Acinetobacter baumannii; assay: Antimicrobial activity against ISAba1 linked with the blaOXA-51-type beta-lactamase harboring Acinetobacter baumannii zeta clonal group isolate 20 expressing ampC, ompA, adeB, adeM, aacC2 by agar dilution method; outline: as §1
[20] = tested on: Acinetobacter baumannii; assay: Antimicrobial activity against Acinetobacter baumannii eta clonal group isolate 36 expressing ampC, ompA, adeB, adeM by agar dilution method; outline: as §1
[21] = tested on: Acinetobacter baumannii; assay: Antimicrobial activity against Acinetobacter baumannii nu clonal group isolate 31 expressing ampC, ompA, adeB, adeM, aadB, aadA2 by agar dilution method; outline: as §2
[22] = tested on: Acinetobacter baumannii; assay: Antimicrobial activity against ISAba1 linked with the blaOXA-51-type beta-lactamase harboring Acinetobacter baumannii beta clonal group isolate 15 expressing ompA, adeB, adeM, aacA4, blaSHV-5 by agar dilution method; outline: as §1
[23] = tested on: Acinetobacter baumannii; assay: Antimicrobial activity against ISAba1 linked with the blaOXA-51-type beta-lactamase harboring Acinetobacter baumannii zeta clonal group isolate 22 expressing ampC, ompA, adeB, adeM, aadA1, aacA4, aacC2, blaSHV-5 by agar dilution method; outline: as §1
[24] = tested on: Acinetobacter baumannii; assay: Antimicrobial activity against Acinetobacter baumannii unique clonal group isolate 37 expressing ampC, ompA, adeB, adeM by agar dilution method; outline: as §1
[25] = tested on: Acinetobacter baumannii; assay: Antimicrobial activity against ISAba1 linked with the blaOXA-51-type beta-lactamase harboring Acinetobacter baumannii beta clonal group isolate 18 expressing ompA, adeB, adeM, aacA4, blaSHV-5 by agar dilution method; outline: as §1
[26] = tested on: Acinetobacter baumannii; assay: Antimicrobial activity against Acinetobacter baumannii unique clonal group isolate 38 expressing ampC, ompA, adeB, adeM by agar dilution method; outline: as §2
[27] = tested on: Acinetobacter baumannii; assay: Antimicrobial activity against ISAba1 linked with the blaOXA-51-type beta-lactamase harboring Acinetobacter baumannii zeta clonal group isolate 21 expressing ampC, ompA, adeB, adeM, aacC2, blaSHV-5 by agar dilution method; outline: as §1
[28] = tested on: Acinetobacter baumannii; assay: Antimicrobial activity against Acinetobacter baumannii eta clonal group isolate 35 expressing ampC, ompA, adeB, adeM by agar dilution method; outline: as §1
[29] = tested on: Acinetobacter baumannii; assay: Antimicrobial activity against Acinetobacter baumannii alpha clonal group isolate 3 expressing ampC, ompA, adeB, adeM, aacC1, aadA1 by agar dilution method; outline: as §1
[30] = tested on: Acinetobacter baumannii; assay: Antimicrobial activity against Acinetobacter baumannii alpha clonal group isolate 2 expressing ampC, ompA, adeB, adeM, aacC1, aadA1 by agar dilution method; outline: as §1
[31] = tested on: Acinetobacter baumannii; assay: Antimicrobial activity against Acinetobacter baumannii alpha clonal group isolate 5 expressing ampC, ompA, adeB, adeM, aacC1, aadA1 by agar dilution method; outline: as §1
[32] = tested on: Acinetobacter baumannii; assay: Antimicrobial activity against ISAba1 linked with the blaOXA-51-type beta-lactamase harboring Acinetobacter baumannii beta clonal group isolate 17 expressing ompA, adeB, adeM, aacA4, blaSHV-5 by agar dilution method; outline: as §1
[33] = tested on: Acinetobacter baumannii; assay: Antimicrobial activity against Acinetobacter baumannii nu clonal group isolate 34 expressing ampC, ompA, adeB, adeM by agar dilution method; outline: as §1
[34] = tested on: Acinetobacter baumannii; assay: Antimicrobial activity against ISAba1 linked with the blaOXA-51-type beta-lactamase harboring Acinetobacter baumannii beta clonal group isolate 11 expressing ompA, adeB, adeM, blaSHV-5 by agar dilution method; outline: as §1
[35] = tested on: Acinetobacter baumannii; assay: Antimicrobial activity against ISAba1 linked with the blaOXA-51-type beta-lactamase harboring Acinetobacter baumannii zeta clonal group isolate 24 expressing ampC, ompA, adeB, adeM, aadA1, aacA4, aacC2, blaSHV-5 by agar dilution method; outline: as §1
[36] = tested on: Acinetobacter baumannii; assay: Antimicrobial activity against ISAba1 linked with the blaOXA-51-type beta-lactamase harboring Acinetobacter baumannii beta clonal group isolate 12 expressing ompA, adeB, adeM, aacA4, aacC2, blaSHV-5 by agar dilution method; outline: as §1
[37] = tested on: Acinetobacter baumannii; assay: Antimicrobial activity against ISAba1 linked with the blaOXA-51-type beta-lactamase harboring Acinetobacter baumannii beta clonal group isolate 14 expressing ompA, adeB, adeM, aacA4, blaSHV-5 by agar dilution method; outline: as §1
[38] = tested on: Acinetobacter baumannii; assay: Antimicrobial activity against ISAba1 linked with the blaOXA-51-type beta-lactamase harboring Acinetobacter baumannii unique clonal group isolate 40 expressing ampC, ompA, adeB, adeM, aadA1, aacA4, aacC2, blaSHV-5 by agar dilution method; outline: as §1
[39] = tested on: Acinetobacter baumannii; assay: Antimicrobial activity against ISAba1 linked with the blaOXA-51-type beta-lactamase harboring Acinetobacter baumannii alpha clonal group isolate 8 expressing ampC, ompA, adeB, adeM, aacC1, aadA1 by agar dilution method; outline: as §1
[40] = tested on: Acinetobacter baumannii; assay: Antimicrobial activity against Acinetobacter baumannii unique clonal group isolate 39 expressing ampC, ompA, adeM by agar dilution method; outline: as §2

## NC[C@H]1O[C@H](O[C@H]2[C@H](O)[C@@H](O[C@H]3O[C@H](CO)[C@@H](O)[C@H](N)[C@H]3O)[C@H](N)C[C@@H]2N)[C@H](N)C[C@@H]1O [TOBRAMYCIN]
[1]
  MIC: 2 µg/mL (≈ 4.28 µM)
[2]
  MIC: > 32 µg/mL
[3]
  MIC: < 0.25 µg/mL
[4]
  MIC: 1 µg/mL (≈ 2.14 µM)
[5]
  MIC: 16 µg/mL (≈ 34.2 µM)
[6]
  MIC: > 32 µg/mL
[7]
  MIC: > 32 µg/mL
[8]
  MIC: 16 µg/mL (≈ 34.2 µM)
[9]
  MIC: > 32 µg/mL
[10]
  MIC: 0.5 µg/mL (≈ 1.07 µM)
[11]
  MIC: 16 µg/mL (≈ 34.2 µM)
[12]
  MIC: > 32 µg/mL
[13]
  MIC: < 0.25 µg/mL
[14]
  MIC: 4 µg/mL (≈ 8.56 µM)
[15]
  MIC: > 32 µg/mL
[16]
  MIC: > 32 µg/mL
[17]
  MIC: 0.5 µg/mL (≈ 1.07 µM)
[18]
  MIC: 0.5 µg/mL (≈ 1.07 µM)
[19]
  MIC: 4 µg/mL (≈ 8.56 µM)
[20]
  MIC: 1 µg/mL (≈ 2.14 µM)
[21]
  MIC: > 32 µg/mL
[22]
  MIC: > 32 µg/mL
[23]
  MIC: > 32 µg/mL
[24]
  MIC: 2 µg/mL (≈ 4.28 µM)
[25]
  MIC: > 32 µg/mL
[26]
  MIC: < 0.25 µg/mL
[27]
  MIC: 4 µg/mL (≈ 8.56 µM)
[28]
  MIC: 1 µg/mL (≈ 2.14 µM)
[29]
  MIC: 0.5 µg/mL (≈ 1.07 µM)
[30]
  MIC: 0.5 µg/mL (≈ 1.07 µM)
[31]
  MIC: 0.5 µg/mL (≈ 1.07 µM)
[32]
  MIC: > 32 µg/mL
[33]
  MIC: 1 µg/mL (≈ 2.14 µM)
[34]
  MIC: 0.5 µg/mL (≈ 1.07 µM)
[35]
  MIC: > 32 µg/mL
[36]
  MIC: > 32 µg/mL
[37]
  MIC: > 32 µg/mL
[38]
  MIC: > 32 µg/mL
[39]
  MIC: 1 µg/mL (≈ 2.14 µM)
[40]
  MIC: < 0.25 µg/mL
